Test results taken from ChEMBL document CHEMBL5715959, “Inhibition of histone methyltransferase EZH2 in Schistosoma mansoni in vitro by GSK343 reduces egg laying and decreases the expression of genes implicated in DNA replication and noncoding RNA metabolism” (2018).
Activity calls are given as the source filed them. The rule behind the calls is not given here.

What was measured:
[1] = test system: Schistosoma mansoni; assay: Antischistosomal activity against Schistosoma mansoni assessed as schistosomula living cells at 10 to 50 uM incubated for 24 to 72 hrs by fluorescein diacetate staining based fluorescence microscope analysis; format: functional, organism-based; settings: dose 10-50 µM, time 24-72 hrs
How it was run: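 Schistosomula were cultured in supplemented M169 with 10–50 μM GSK343 or 0.1% DMSO for 24, 48 and 72 h. A fresh well set was used per time point, with 2 μg/mL propidium iodide (dead) plus 0.5 μg/mL fluorescein diacetate (live) added. Parasites were read immediately by light and fluorescence microscopy; percent viable was computed against total parasites. About 3600 schistosomula per condition over four biological replicates; 70% ethanol served as positive control.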

[2] = test system: Schistosoma mansoni; assay: Cytotoxicity against juvenile Schistosoma mansoni assessed as decrease in viability at 20 to 50 uM incubated for 24 hrs by CellTiter-Glo Luminescent assay relative to control; format: functional; settings: dose 20-50 µM
How it was run: (§1)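 Perfused juvenile worms cultured in supplemented RPMI (10% FBS, 37°C, 5% CO2), exposed 24 or 48 h to compound or 0.1% DMSO. Total parasite ATP read by luminescence, given as % of vehicle; three replicate experiments of 10 juveniles each, mean ± SD.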

[3] = test system: Schistosoma mansoni; assay: Antischistosomal activity against adult female Schistosoma mansoni assessed as rupture of blisters in dorsal region at 20 uM incubated for 24 to 48 hrs by scanning electron microscopy analysis; format: functional, organism-based; settings: time 24-48 hrs
How it was run: (§2)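 Adult couples were taken by perfusion into supplemented RPMI, one couple per well, and adapted 2 h at 37°C, 5% CO2. They were exposed to 20 μM GSK343 or 0.1% DMSO for 24 and 48 h. Fixation used modified Karnovsky with osmium post-fix, followed by ethanol dehydration, critical-point drying, gold sputtering and scanning electron microscopy of tegument surfaces.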

[4] = test system: Schistosoma mansoni; assay: Antischistosomal activity against Schistosoma mansoni assessed as lower growth rate at 20 uM incubated for 24 to 48 hrs by scanning electron microscopy analysis; format: functional; settings: time 24-48 hrs
How it was run: (§3)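 Newly transformed schistosomula were held 16 h in M169 with 2% FBS, serotonin, hypoxanthine, hydrocortisone, triiodothyronine and antibiotics at 37°C, 5% CO2, at 2,000 per well. They were then exposed to 20 μM GSK343 or 0.1% DMSO for 24 and 48 h. Fixation was modified Karnovsky (pH 7.4) with 1% osmium post-fix, then ethanol dehydration, critical-point drying, gold coating and SEM. Lengths came from three experiments, each with 20 schistosomula.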

[5] = test system: Schistosoma mansoni; assay: Antischistosomal activity against juvenile Schistosoma mansoni assessed as damaged anterior region at 20 to 50 uM incubated for 48 hrs by scanning electron microscopy analysis; format: functional, organism-based; settings: in the assay text read “at 50 uM” for “at 20 to 50 uM”
How it was run: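 Juvenile worms recovered by perfusion, five per well in supplemented RPMI (10% FBS, antibiotics, 37°C, 5% CO2), 2 h adaptation, then exposed 48 h to compound or 0.1% DMSO. Fixed in modified Karnovsky reagent (pH 7.4), washed in cacodylate buffer, post-fixed 1 h in 1% osmium tetroxide, ethanol-dehydrated, critical-point dried, gold-sputtered and imaged by scanning electron microscopy.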

[6] = test system: Schistosoma mansoni; assay: Antischistosomal activity against Schistosoma mansoni assessed as down-regulated MEG-4 mRNA level in schistosomula at 20 uM incubated for 48 hrs by RT-qPCR analysis; format: functional, organism-based
How it was run: (§4)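 Schistosomula (supplemented M169) or adult worms (supplemented RPMI) were treated 48 h with 20 μM GSK343 or 0.1% DMSO at 37°C, 5% CO2. qPCR normalizer genes were chosen from RNA-seq data as those with TPM >1 and a treated/control ratio of 0.9–1.1 that were not differentially expressed. Relative expression was calculated by comparative Ct; significance by t-test.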

[7] = test system: Schistosoma mansoni; assay: Antischistosomal activity against Schistosoma mansoni assessed as developmental changes at 20 uM incubated for 24 hrs by scanning electron microscopy analysis; format: functional, organism-based; how it was run: as §3
[8] = test system: Schistosoma mansoni; assay: Antischistosomal activity against adult male Schistosoma mansoni assessed as lesions of tegument around tubercles at 20 uM incubated for 48 hrs by scanning electron microscopy analysis; format: functional, organism-based; how it was run: as §2
[9] = test system: Schistosoma mansoni; assay: Antischistosomal activity against Schistosoma mansoni assessed as down-regulated Val7 mRNA level in schistosomula at 20 uM incubated for 48 hrs by RT-qPCR analysis; format: functional, organism-based; how it was run: as §4
[10] = test system: Schistosoma mansoni; assay: Antischistosomal activity against Schistosoma mansoni assessed as deterioration of tegument with blisters at 20 uM incubated for 24 hrs by scanning electron microscopy analysis; format: functional, organism-based; how it was run: as §3
[11] = test system: Schistosoma mansoni; assay: Antischistosomal activity against adult Schistosoma mansoni assessed as dead worms incubated for 24 hrs by inverted microscope analysis; format: functional, organism-based
How it was run: (§5)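 Paired adult worms were cultured in RPMI/10% FBS with antibiotics at 37°C, 5% CO2, with GSK343 or 0.1% DMSO. They were viewed by inverted microscope at 3, 6, 12, 24 and 48 h. Motility was scored on a 0–3 scale (3 full movement, 1.5 partial or immobile but alive, 0 dead); death meant no movement over more than 2 min. Pairing was recorded. Three experiments, each with 10 pairs; mean ± SD.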

[12] = test system: Schistosoma mansoni; assay: Cytotoxicity against juvenile Schistosoma mansoni assessed as decrease in viability at 10 to 20 uM incubated for 48 hrs by CellTiter-Glo Luminescent assay relative to control; format: functional; settings: dose 10-20 µM; how it was run: as §1
[13] = test system: Schistosoma mansoni; assay: Antischistosomal activity against adult female Schistosoma mansoni assessed as presence of fissures in egg shell at 20 uM incubated for 24 to 48 hrs by scanning electron microscopy analysis; format: functional, organism-based; settings: time 24-48 hrs
How it was run: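 Eggs released by couples kept 24 or 48 h with 20 μM GSK343 or 0.1% DMSO in supplemented RPMI were fixed in modified Karnovsky with osmium post-fix. They were dehydrated, critical-point dried, gold-coated and imaged by SEM; total egg area dimension was measured.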

[14] = test system: Schistosoma mansoni; assay: Antischistosomal activity against adult Schistosoma mansoni assessed as reduction in pairing of couples at 20 uM incubated for 48 hrs by inverted microscope analysis relative to control; format: functional; set-up: scale not given: the % may be the effect or the level left; how it was run: as §5
[15] = test system: Schistosoma mansoni; assay: Antischistosomal activity against adult female Schistosoma mansoni assessed as damaged tegument in anterior region at 20 uM incubated for 48 hrs by scanning electron microscopy analysis; format: functional, organism-based; how it was run: as §2
[16] = test system: Schistosoma mansoni; assay: Cytotoxicity against juvenile Schistosoma mansoni assessed as decrease in viability at 50 uM incubated for 48 hrs by CellTiter-Glo Luminescent assay relative to control; format: functional; how it was run: as §1
[17] = test system: Schistosoma mansoni; assay: Antischistosomal activity against female Schistosoma mansoni assessed as down-regulated EEFB1 mRNA level at 20 uM incubated for 48 hrs by RT-qPCR analysis; format: functional, organism-based; how it was run: as §4
[18] = test system: Schistosoma mansoni; assay: Antischistosomal activity against adult male Schistosoma mansoni assessed as morphological alterations in anterior and posterior regions at 20 uM incubated for 48 hrs by scanning electron microscopy analysis; format: functional, organism-based; how it was run: as §2
[19] = test system: Schistosoma mansoni; assay: Antischistosomal activity against adult female Schistosoma mansoni assessed as presence of blisters in dorsal region at 20 uM incubated for 24 to 48 hrs by scanning electron microscopy analysis; format: functional, organism-based; settings: time 24-48 hrs; how it was run: as §2
[20] = test system: Schistosoma mansoni; assay: Antischistosomal activity against female Schistosoma mansoni assessed as down-regulated Tyrosinase 1 mRNA level at 20 uM incubated for 48 hrs by RT-qPCR analysis; format: functional, organism-based; how it was run: as §4
[21] = test system: Schistosoma mansoni; assay: Antischistosomal activity against Schistosoma mansoni assessed as loss of spines at 20 uM incubated for 24 hrs by scanning electron microscopy analysis; format: functional, organism-based; how it was run: as §3
[22] = test system: Schistosoma mansoni; assay: Antischistosomal activity against adult female Schistosoma mansoni assessed as damaged tegument with extensive sloughing at 20 uM incubated for 24 to 48 hrs by scanning electron microscopy analysis; format: functional, organism-based; settings: time 24-48 hrs; how it was run: as §2
[23] = test system: Schistosoma mansoni; assay: Antischistosomal activity against Schistosoma mansoni assessed as length of schistosomula at 20 uM incubated for 24 to 48 hrs by scanning electron microscopy analysis (reference value: […]); format: functional; settings: time 24-48 hrs; how it was run: as §3

Activity [20]: Active
Compound: CCCc1cc(C)[nH]c(=O)c1CNC(=O)c1cc(-c2ccnc(N3CCN(C)CC3)c2)cc2c1cnn2C(C)C
Activity [1]: Active | Activity [2]: 20% | Activity [3]: Active | fold change (FC) [4]: 4 | Activity [5]: Active | Activity [6]: Active | Activity [7]: inactive | Activity [8]: Active | Activity [9]: Active | Activity [10]: Active | Activity [11]: Active | Activity [12]: 20% | Activity [13]: Active | Activity [14]: ~50% | Activity [15]: Active | Activity [16]: 70% | Activity [17]: Active | Activity [18]: inactive | Activity [19]: Active | Activity [21]: Active | Activity [22]: Active | Activity [23]: 74 µm
